Data taken from ChEMBL document CHEMBL4431329, “Peripherally Selective Cannabinoid 1 Receptor (CB1R) Agonists for the Treatment of Neuropathic Pain” (J Med Chem, 2016).
Active and inactive are the calls of the source.

Key:
[1] = Half life in naive Sprague-Dawley rat at 0.3 mg/kg, ip by LC/MS/MS analysis; type: ADME, organism-based; conditions: in vivo
In short: (§1)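 Male Sprague–Dawley rats given a single ip injection (drug in 50/50 DMSO:Cremophor EL, diluted in sterile saline, 1.5 mL/kg). Tail-vein blood (~110 μL) drawn at intervals after brief restraint, centrifuged, plasma stored −20 °C. Quantified by LC-MS/MS against standard curves prepared in samples from untreated animals; n = 3 rats.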

[2] = Cmax in naive naive Sprague-Dawley rat at 0.3 mg/kg, ip by LC/MS/MS analysis; type: ADME, organism-based; design: dose 0.3 mg/kg, route intraperitoneal; conditions: in vivo; in short: as §1
Rattus norvegicus [3] = experiment: Increase in SNE-induced hindpaw contralateral withdrawal threshold in naive Sprague-Dawley rat at 0.3 mg/kg, ip incubated for 3 hrs followed by SNE addition; type: organism-based; conditions: in vivo
In short: (§2)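 Male Sprague–Dawley rats received unilateral sciatic nerve entrapment. Testing began 8 days post-surgery at 3-day intervals, dosed ip in DMSO/Cremophor EL/saline. Hindpaw withdrawal threshold (g) was read with a digital von Frey meter, 4 readings per paw at 30 s spacing, averaged. Reads were taken 1 h before and 3, 6, 24 and 48 h after dosing; n = 8; blinded; one-way RM ANOVA.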

Rattus norvegicus [4] = experiment: Analgesic activity in naive Sprague-Dawley rat assessed as tail flick latency at 0.1 to 10 mg/kg administered through oral gavage up to 48 hrs by tail-flick assay; type: functional, organism-based
In short: (§3)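 Naïve male Sprague–Dawley rats were dosed ip (DMSO/Cremophor EL/saline) or by gavage (DMSO in 20% condensed milk). Radiant heat was aimed 3 cm from the tail tip and latency timed by photocell. Baseline was set to ~5–7 s with a 25 s cutoff. Testing ran 1 h pre-dose and up to 48 h after. Peak effect was taken minus vehicle; n = 6–8; blinded.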

Rattus norvegicus [5] = experiment: Antiallodynic activity in SNE-induced mechanical allodynia naive Sprague-Dawley rat model assessed as […] in hindpaw ipsilateral withdrawal threshold at 0.6 mg/kg, ip preincubated for 3 hrs followed by SNE addition in presence of tert-Butyl-4-[5-(4-Chlorophenyl)-1-(2,4-dichlorophenyl)-4- methyl-1H-pyrazole-3-amido]piperidine-1-carboxylate; type: functional, organism-based
In short: (§4)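 SNE rats were given the test agonist ip alone, or 30 min after pretreatment with a selective CB1R or CB2R antagonist, with sessions at 3-day intervals. Ipsilateral hindpaw withdrawal threshold was measured by digital von Frey (4 readings per paw averaged). Tests were blinded.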

Rattus norvegicus [6] = experiment: Antiallodynic activity in SNE-induced mechanical allodynia naive Sprague-Dawley rat model assessed as decrease in hindpaw ipsilateral withdrawal threshold at 0.6 mg/kg, ip preincubated for 3 hrs followed by SNE addition in presence of rimonabant; type: functional, organism-based; in short: as §4
[7] = Metabolic stability in Sprague-Dawley rat plasma assessed as compound remaining at 10 uM measured at 1 hr by LC/MS analysis; type: ADME, cell-free
In short: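 Compound (10 μM final, from 1 mM ethanol stock) was incubated in male Sprague–Dawley rat plasma at 37 °C. Aliquots taken at 0, 30 and 60 min were extracted with 3 volumes methanol and centrifuged. Supernatants were analysed by LC/MS.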

Rattus norvegicus [8] = experiment: Antiallodynic activity in SNE-induced mechanical allodynia naive Sprague-Dawley rat model assessed as reversible […] in hindpaw ipsilateral withdrawal threshold at 0.3 mg/kg, ip preincubated for 3 hrs followed by SNE addition; type: functional, organism-based; in short: as §2
[9] = Toxicity in naive Sprague-Dawley rat assessed as motor incoordination at 10 mg/kg administered through oral gavage after 2 to 48 hrs by rotarod test; type: organism-based; conditions: in vivo
In short: (§5)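 Rats were trained 72 h earlier (3 sessions, 24 h apart) to stay ≥180 s on an accelerating rotarod (4–40 rev over 5 min). Time on rod was recorded to a 3 min cutoff, 1 h pre-dose and 2, 6, 24 and 48 h after ip or oral gavage dosing. Values are peak effect minus vehicle; n = 6–8; blinded.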

[10] = Ratio of drug level in cerebrospinal fluid to plasma in naive Sprague-Dawley rat at 0.3 mg/kg, ip after 75 mins; type: ADME, organism-based, CSF/Plasma
In short: (§6)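 Samples taken from 3 rats ~75 min after ip dosing. CSF (100–150 μL) was taken from the cisterna magna under isoflurane. Brain was removed after pentobarbital anesthesia and cold-saline intracardiac perfusion. Plasma came from tail-vein blood. Drug was measured by LC-MS/MS against standard curves made in untreated-animal matrix, and the ratio was taken to plasma.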

Rattus norvegicus [11] = experiment: Analgesic activity in naive Sprague-Dawley rat assessed as increase in tail flick latency at 0.3 mg/kg, ip up to 48 hrs by tail-flick assay; type: functional, organism-based; in short: as §3
Cannabinoid receptor 2 = Cannabinoid receptor 2 (Homo sapiens, UniProt P34972); experiment: Agonist activity at human CB2R expressed in CHO cells by Ca2+ flux assay; type: functional, cell-based
Cannabinoid receptor 2, sequence (P34972 whole entry): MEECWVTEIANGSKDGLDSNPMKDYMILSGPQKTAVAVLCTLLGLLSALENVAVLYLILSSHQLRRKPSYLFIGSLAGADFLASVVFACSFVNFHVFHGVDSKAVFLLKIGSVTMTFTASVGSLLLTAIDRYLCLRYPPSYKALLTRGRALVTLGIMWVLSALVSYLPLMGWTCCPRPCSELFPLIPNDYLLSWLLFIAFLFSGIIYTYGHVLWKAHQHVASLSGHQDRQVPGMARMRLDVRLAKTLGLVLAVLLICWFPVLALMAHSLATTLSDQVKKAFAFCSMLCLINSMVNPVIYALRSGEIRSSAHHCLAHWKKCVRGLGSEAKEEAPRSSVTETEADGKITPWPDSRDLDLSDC
In short: (§7)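 CHO cells stably co-expressing human CB1 or CB2 with Gαq16 were seeded at 40000/well and grown 24 h at 37 °C. They were loaded 1 h at 37 °C with Fluo-4 AM (2 μM final) in HBSS/20 mM HEPES/1% BSA/probenecid. Agonist was added after ~17 s baseline, and fluorescence (ex 488/em 525) was read each 1 s for 60 s. Runs were done 3–6 times; mean ± SEM.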

[12] = Toxicity in naive Sprague-Dawley rat assessed as immobility at 0.3 mg/kg, ip after 2 to 48 hrs by catalepsy ring test; type: organism-based; conditions: in vivo
In short: (§8)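 In the ring immobility test, forepaws were placed on a 12 cm horizontal ring with hindpaws just touching the bench. Time to move off was recorded, 100 s cutoff. Testing was pre-dose and 2, 6, 24 and 48 h after ip or oral gavage dosing. Values are peak effect minus vehicle; n = 6–8; blinded.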

[13] = Toxicity in naive Sprague-Dawley rat assessed as motor incoordination at 0.3 mg/kg, ip after 2 to 48 hrs by rotarod test; type: organism-based; conditions: in vivo; in short: as §5
Rattus norvegicus [14] = experiment: Antiallodynic activity in SNE-induced mechanical allodynia naive Sprague-Dawley rat model assessed as decrease in hindpaw ipsilateral withdrawal threshold at 0.6 mg/kg, ip preincubated for 3 hrs followed by SNE addition in presence of SR141716; type: functional, organism-based; in short: as §4
Rattus norvegicus [15] = experiment: Antiallodynic activity in SNE-induced mechanical allodynia naive Sprague-Dawley rat model assessed as […] in hindpaw ipsilateral withdrawal threshold at 3 mg/kg, po preincubated for 3 hrs followed by SNE addition; type: functional, organism-based
In short: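 SNE rats were dosed by oral gavage (drug in DMSO diluted in 20% sweetened condensed milk, 16 mL/kg). Ipsilateral/contralateral hindpaw withdrawal thresholds were measured by digital von Frey, 4 readings per paw averaged, before and at intervals after dosing. n = 8 rats; blinded; one-way RM ANOVA against predrug values.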

[16] = Toxicity in naive Sprague-Dawley rat assessed as hypothermia at 10 mg/kg administered through oral gavage after 2 to 48 hrs by core temperature test; type: organism-based; conditions: in vivo
In short: (§9)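 Naïve rats were acclimated to a restrainer (two 5-min sessions 20 min apart). Core temperature was taken before and 2, 6, 24 and 48 h after ip (DMSO/Cremophor EL/saline) or oral gavage (DMSO in 20% condensed milk) dosing. Dose-response points are mean peak effect minus vehicle; n = 6–8 rats; blinded.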

Rattus norvegicus [17] = experiment: Antiallodynic activity in SNE-induced mechanical allodynia naive Sprague-Dawley rat model assessed as decrease in hindpaw ipsilateral withdrawal threshold at 0.6 mg/kg, ip preincubated for 3 hrs followed by SNE addition in presence of SR144528; type: functional, organism-based; in short: as §4
[18] = AUC in naive Sprague-Dawley rat at 0.3 mg/kg, ip by LC/MS/MS analysis; type: ADME, organism-based; conditions: in vivo; in short: as §1
[19] = Toxicity in naive Sprague-Dawley rat assessed as hypothermia at 0.3 mg/kg, ip after 2 to 48 hrs by core temperature test; type: organism-based; conditions: in vivo; in short: as §9
Cannabinoid receptor 1 [20] = target: T1, Cannabinoid receptor 1 (Homo sapiens, UniProt P21554); experiment: Agonist activity at human CB1R expressed in CHO cells by Ca2+ flux assay; type: functional, cell-based; in short: as §7
T1 sequence (P21554 whole entry): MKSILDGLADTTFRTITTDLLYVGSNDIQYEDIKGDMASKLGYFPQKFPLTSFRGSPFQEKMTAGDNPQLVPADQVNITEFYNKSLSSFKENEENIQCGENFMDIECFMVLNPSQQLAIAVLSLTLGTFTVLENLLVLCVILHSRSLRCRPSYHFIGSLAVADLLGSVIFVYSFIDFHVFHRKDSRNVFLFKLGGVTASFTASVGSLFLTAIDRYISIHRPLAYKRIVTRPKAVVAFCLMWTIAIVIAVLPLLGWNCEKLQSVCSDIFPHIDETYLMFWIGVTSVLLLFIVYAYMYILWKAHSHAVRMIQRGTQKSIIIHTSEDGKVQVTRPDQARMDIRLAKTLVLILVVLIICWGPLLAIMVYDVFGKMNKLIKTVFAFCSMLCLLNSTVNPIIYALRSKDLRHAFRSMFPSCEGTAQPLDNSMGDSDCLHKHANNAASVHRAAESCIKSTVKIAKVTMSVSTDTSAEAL

[21] = Toxicity in naive Sprague-Dawley rat assessed as immobility at 10 mg/kg administered through oral gavage after 2 to 48 hrs by catalepsy ring test; type: organism-based; conditions: in vivo; in short: as §8
[22] = Ratio of drug level in brain to plasma in naive Sprague-Dawley rat at 0.3 mg/kg, ip after 75 mins; type: ADME, organism-based; conditions: read-out: BPR; in short: as §6
[23] = Metabolic stability in Sprague-Dawley rat liver S9 fraction assessed as compound remaining at 10 uM measured at 1 hr by LC/MS analysis; type: ADME, subcellular; conditions: s9, 1 h
In short: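 Compound (10 μM final, from 1 mM ethanol stock) was incubated at 37 °C in male Sprague–Dawley rat liver S9 (1 mg protein/mL). The mix held an NADPH-regenerating system (1 mM NADP, 5 mM glucose 6-phosphate, 1 U/mL G6PDH) in 50 mM KPO4 pH 7.4 with 3 mM MgCl2, preincubated 5 min. Samples at 0–120 min were methanol-extracted and analysed by LC/MS.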

Cannabinoid receptor 1 [24] = target: T1, Cannabinoid receptor 1; experiment: Displacement of [3H]-CP55940 from human CB1 receptor
In short: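 Radioligand displacement used [3H]-CP55940 as tracer in heterologous competition binding. Unlabeled reference ligands defined nonspecific binding. Ki was calculated by Cheng–Prusoff.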

[25] = Efflux ratio of permeability in MDCK cells expressing mdr1 at 10 uM by mass spectroscopic analysis; type: ADME, cell-based, Canis lupus familiaris; conditions: dog
In short: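 MDCK-mdr1 monolayers were grown 4 days on Transwell filters in DMEM/F12 with 10% FBS. Compound (10 μM) was added apically in HBSS with 25 mM D-glucose, HEPES pH 7.4, and incubated 1 h at 37 °C. Apical and basal samples were quantified by LC-MS/MS (MRM). Values are the average of 2–3 measurements.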

Cannabinoid receptor 1 [26] = target: Cannabinoid receptor 1 (Rattus norvegicus, UniProt P20272); experiment: Displacement of [3H]-CP55940 from rat CB1 receptor
Cannabinoid receptor 1 (Rattus norvegicus, UniProt P20272), sequence (P20272 whole entry): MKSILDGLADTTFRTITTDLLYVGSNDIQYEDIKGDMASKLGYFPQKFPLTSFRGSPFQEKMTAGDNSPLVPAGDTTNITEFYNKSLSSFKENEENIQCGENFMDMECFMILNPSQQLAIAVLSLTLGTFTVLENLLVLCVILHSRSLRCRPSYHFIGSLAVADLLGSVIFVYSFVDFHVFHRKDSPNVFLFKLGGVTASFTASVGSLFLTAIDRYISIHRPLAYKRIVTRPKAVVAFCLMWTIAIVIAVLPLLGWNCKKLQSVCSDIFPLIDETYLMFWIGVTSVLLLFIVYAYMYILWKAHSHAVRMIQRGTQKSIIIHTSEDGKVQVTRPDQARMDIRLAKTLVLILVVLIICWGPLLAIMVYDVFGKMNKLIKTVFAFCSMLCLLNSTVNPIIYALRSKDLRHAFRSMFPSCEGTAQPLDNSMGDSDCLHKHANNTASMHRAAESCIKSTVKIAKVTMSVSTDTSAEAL

[27] = Toxicity in naive Sprague-Dawley rat assessed as immobility at 0.1 to 10 mg/kg administered through oral gavage after 2 to 48 hrs by catalepsy ring test; type: organism-based; conditions: in vivo; in short: as §8
[28] = Toxicity in naive Sprague-Dawley rat assessed as motor incoordination at 0.1 to 10 mg/kg administered through oral gavage after 2 to 48 hrs by rotarod test; type: organism-based; conditions: in vivo; in short: as §5
[29] = Toxicity in naive Sprague-Dawley rat assessed as hypothermia at 0.1 to 10 mg/kg administered through oral gavage after 2 to 48 hrs by core temperature test; type: organism-based; conditions: in vivo; in short: as §9

For `CCCc1ccc(/C=C2\C=C(CCN3CCOCC3)c3ccccc32)c2ccccc12`, the half-life [1] was 7.2 h, the Cmax [2] was 11.9 ng/mL and the Activity (Rattus norvegicus [3]) was “Toxic”. For the same compound, the Activity (Rattus norvegicus [4]) was “Active”, the Activity (Rattus norvegicus [5]) was “inactive” and the Activity (Rattus norvegicus [6]) was “inactive”. The Stability [7] was 92%, the Activity (Rattus norvegicus [8]) was “Active” and the Activity [9] was “Non-Toxic”. The Kp at 1.25 h [10] was 0.001, the Activity (Rattus norvegicus [11]) was “Active” and the EC50 (Cannabinoid receptor 2) was 0.094 µM. The Emax (Cannabinoid receptor 2) was 69%, the Activity [12] was “Non-Toxic” and the Activity [13] was “Non-Toxic”. The Activity (Rattus norvegicus [14]) was “inactive”, the Activity (Rattus norvegicus [15]) was “Active” and the Activity [16] was “Non-Toxic”. The Activity (Rattus norvegicus [17]) was “Active”, the AUC [18] was 112 ng·h/mL and the Activity [19] was “Non-Toxic”. The EC50 (Cannabinoid receptor 1 [20]) was 0.182 µM, the Emax (Cannabinoid receptor 1 [20]) was 108% and the Activity [21] was “Non-Toxic”. For the same compound, the Kp at 1.25 h [22] was 0.182 and the Stability [23] was 37%.

With `O=C(O)CCCCn1cc(C(=O)c2cccc3ccccc23)c2ccccc21` the Ki (Cannabinoid receptor 1 [24]) was > 10 µM.

`C1=C(CCN2CCOCC2)c2ccccc2/C1=C/c1ccc2c3c(cccc13)CC2` showed an EC50 (Cannabinoid receptor 2) of 0.594 µM, an Emax (Cannabinoid receptor 2) of 20% and a Ratio [25] of 0.0014.

`COc1ccc(C(=O)c2c(C)n(CCN3CCOCC3)c3ccccc23)cc1` [PRAVADOLINE] showed a Ki (Cannabinoid receptor 1 [26]) of 2.51 µM.

With `C1=C(CCN2CCOCC2)c2ccccc2/C1=C/c1cccc2ccccc12` the Stability [7] was 98.5%, the Activity (Rattus norvegicus [8]) was “Active” and the EC50 (Cannabinoid receptor 2) was 0.138 µM. It also gave an Emax (Cannabinoid receptor 2) of 27%, an EC50 (Cannabinoid receptor 1 [20]) of 0.257 µM and an Emax (Cannabinoid receptor 1 [20]) of 103%. It also gave a Ratio [25] of 0.001 and a Stability [23] of 22.5%.

With `C[N+]1(CCn2cc(C(=O)c3cccc4ccccc34)c3ccccc32)CCOCC1` the Ki (Cannabinoid receptor 1 [24]) was > 10 µM.

For `CCc1ccc(/C=C2\C=C(CCN3CCOCC3)c3ccccc32)c2ccccc12`, the Activity [27] was “Non-Toxic”, the Activity (Rattus norvegicus [4]) was “Active” and the Activity (Rattus norvegicus [11]) was “Active”. The EC50 (Cannabinoid receptor 2) was 0.163 µM, the Emax (Cannabinoid receptor 2) was 59% and the Activity [28] was “Non-Toxic”. For the same compound, the Activity [29] was “Non-Toxic”, the EC50 (Cannabinoid receptor 1 [20]) was 0.141 µM and the Emax (Cannabinoid receptor 1 [20]) was 121%.

`CCCCCn1cc(C(=O)c2cccc3ccccc23)c2ccc(F)cc21` showed a Stability [7] of 80% and a Stability [23] of 30%.

In the case of `CCCCCn1cc(C(=O)c2ccc(C(=O)O)c3ccccc23)c2ccccc21`, the Ki (Cannabinoid receptor 1 [24]) is reported as > 10 µM.

For `O=C(O)CCCn1cc(C(=O)c2cccc3ccccc23)c2ccccc21`, the Ki (Cannabinoid receptor 1 [24]) was > 10 µM.
